This passage reports Ratio Ki, inhibition and Ki results from ChEMBL document CHEMBL3739355, “Design, synthesis and evaluation of bitopic arylpiperazinephenyl-1,2,4-oxadiazoles as preferential dopamine D3 receptor ligands” (Bioorg Med Chem, 2016).

For test [1], the species on record is Homo sapiens. The test can be described thus: Selectivity ratio of Ki for human dopamine D2 receptor to Ki for human dopamine D3 receptor.
Test [2] has as its target T1, D(3) dopamine receptor (Homo sapiens, UniProt P35462). The test can be described thus: Displacement of [3H]-sulpiride from human dopamine D3 receptor expressed in HEK293 cells at 0.1 uM after 150 mins by liquid scintillation counting. In kind it is cell-based. Summed up:
(§1)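 Transiently PEI-transfected HEK293 cells expressing human D2R or D3R, serum-free, rinsed ice-cold. Each ligand at a single concentration competed at 4 °C for 150 min with [³H]-sulpiride: 2.2 nM for D2R, 4.4 nM for D3R. Unbound label removed by three washes in ice-cold MEM/10 mM HEPES pH 7.4. Cells were lysed in 1% SDS and bound radioactivity read by liquid scintillation.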

Test [3] addresses T2, D(2) dopamine receptor (Homo sapiens, UniProt P14416). The test can be described thus: Displacement of [3H]-sulpiride from human dopamine D2 receptor expressed in HEK293 cells at 0.1 uM after 150 mins by liquid scintillation counting. In kind it is cell-based. Summed up: as §1
The target of test [4] is T1, D(3) dopamine receptor. The experiment in a line: Displacement of [3H]-sulpiride from human dopamine D3 receptor expressed in HEK293 cells at 1 uM after 150 mins by liquid scintillation counting. In kind it is cell-based. Summed up:
as §1
On the technique in general: Displacement assays read how much labelled ligand stays bound in the presence of the test substance.

Test [5] addresses T2, D(2) dopamine receptor. The experiment in a line: Displacement of [3H]-sulpiride from human dopamine D2 receptor expressed in HEK293 cells at 1 uM after 150 mins by liquid scintillation counting. Type of test: cell-based. In outline: as §1
For test [6], the target named is T1, D(3) dopamine receptor. The experiment in a line: Displacement of [3H]-sulpiride from human dopamine D3 receptor expressed in HEK293 cells after 150 mins by liquid scintillation counting. Type of test: cell-based.
In test [7] the target is T2, D(2) dopamine receptor. The test can be described thus: Displacement of [3H]-sulpiride from human dopamine D2 receptor expressed in HEK293 cells after 150 mins by liquid scintillation counting. Type of test: cell-based. In outline:
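HEK293 cells grown in MEM with 10% FBS and penicillin/streptomycin, PEI-transfected with human D2R plasmid (medium changed at 4 h, grown 24 h), then seeded and cultured overnight. Rinsed with ice-cold serum-free MEM, incubated with 2.2 nM [³H]-sulpiride plus varying ligand concentrations at 4 °C for 150 min. Washed three times in ice-cold MEM/10 mM HEPES pH 7.4, lysed in 1% SDS, scintillation counted. IC50 came from nonlinear regression curve fits.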

SMILES strings stand for the structures. Where “and” joins values, the source holds several entries; their conditions need not be identical. Identical values can stand only once.

T1 sequence (P35462 whole entry): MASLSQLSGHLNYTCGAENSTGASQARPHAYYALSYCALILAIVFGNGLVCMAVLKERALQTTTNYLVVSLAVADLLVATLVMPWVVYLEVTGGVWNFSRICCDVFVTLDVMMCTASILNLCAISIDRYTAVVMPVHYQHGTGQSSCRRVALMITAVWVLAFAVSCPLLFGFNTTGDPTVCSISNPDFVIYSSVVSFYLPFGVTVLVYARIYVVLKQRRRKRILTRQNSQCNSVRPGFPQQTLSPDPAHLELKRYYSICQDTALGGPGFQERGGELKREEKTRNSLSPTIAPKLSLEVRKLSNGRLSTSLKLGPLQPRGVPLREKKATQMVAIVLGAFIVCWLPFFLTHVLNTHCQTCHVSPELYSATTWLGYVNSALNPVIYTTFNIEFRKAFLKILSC
T2 sequence (P14416 whole entry): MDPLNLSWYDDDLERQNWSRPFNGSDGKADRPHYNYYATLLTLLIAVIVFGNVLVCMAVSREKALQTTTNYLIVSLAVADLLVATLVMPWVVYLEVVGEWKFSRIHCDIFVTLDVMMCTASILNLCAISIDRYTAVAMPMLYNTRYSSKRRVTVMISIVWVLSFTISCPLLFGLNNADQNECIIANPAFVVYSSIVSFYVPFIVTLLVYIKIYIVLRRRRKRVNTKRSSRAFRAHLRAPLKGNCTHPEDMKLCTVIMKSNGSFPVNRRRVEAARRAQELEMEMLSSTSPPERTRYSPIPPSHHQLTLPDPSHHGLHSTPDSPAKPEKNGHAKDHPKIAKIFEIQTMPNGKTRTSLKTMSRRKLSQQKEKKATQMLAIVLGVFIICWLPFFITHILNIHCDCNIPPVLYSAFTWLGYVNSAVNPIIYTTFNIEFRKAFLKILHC

As for `Clc1ccc(N2CCN(CCCCNc3noc(-c4ccccc4)n3)CC2)c(Cl)c1` [listing 1 of 3 here], the Ratio Ki in test [1] is 7.7 and 4.4.
With `Clc1ccc(-c2nc(NCCCCN3CCN(c4ccc(Cl)cc4Cl)CC3)no2)cc1`, the inhibition is 33.8% and 16.6% in test [2]; 15.2% and 40% in test [3].
In the case of `Clc1ccc(N2CCN(CCCCNc3noc(-c4ccccn4)n3)CC2)c(Cl)c1`, the inhibition is 9.5% and 14.8% in test [2]; 7.8% and 17.9% in test [3].
`CCCN(CCCCN1CCN(c2ccc(Cl)cc2Cl)CC1)c1noc(-c2ccccc2)n1`: the results for the inhibition in test [4] and in test [5] were 15.1% and -0.6%, respectively.
Taken in the same sequence, the figures for `CCCN(CCCCN1CCN(c2cccc(Cl)c2Cl)CC1)c1noc(-c2ccccc2)n1` were 22.1% and 50.1%.
As for `CCCN(CCCCN1CCN(c2ccccc2F)CC1)c1noc(-c2ccccc2)n1`, the inhibition in test [4] is 3.2%; in test [5], 10.6%.
As to `Fc1ccccc1N1CCN(CCCCNc2noc(-c3ccccc3)n2)CC1`, the inhibition is 50.7% in test [2] and 69.8% in test [3].
In the case of `Clc1ccc(N2CCN(CCCCNc3noc(-c4ccccc4)n3)CC2)c(Cl)c1` [listing 2 of 3 here], the inhibition constant (Ki) came out at 290 nM in test [6] and 1290 nM in test [7].
Take `CCCN(CCCCN1CCN(c2cccc(C(F)(F)F)c2)CC1)c1noc(-c2ccccc2)n1`: the inhibition in test [4] was 9.7%; in test [5] it was 17.8%.
For `Clc1cccc(-c2nc(NCCCCN3CCN(c4ccc(Cl)cc4Cl)CC3)no2)c1`, the inhibition is 37% and 41.5% in test [2]; 28.3% and 40.4% in test [3].
In test [7], `O=C(NCCCCN1CCN(c2ccc(Cl)cc2Cl)CC1)c1cc2ccccc2[nH]1` came in with a Ki greater than 23900 nM.
In the case of `Clc1ccc(N2CCN(CCCCNc3noc(-c4ccccc4)n3)CC2)cc1`, the inhibition constant (Ki) in test [6] stood at 270 nM; in test [7], 79600 nM. Also, the inhibition in test [3] is -2.6% and 8.3%. Further, the Ratio Ki in test [1] was determined as 297.
With `FC(F)(F)c1cccc(N2CCN(CCCCNc3noc(-c4ccccc4)n3)CC2)c1`, the inhibition came to 35.3% in test [2] and 19.8% in test [3].
In the case of `Clc1ccc(N2CCN(CCCCNc3noc(-c4ccccc4)n3)CC2)c(Cl)c1` [listing 3 of 3 here], the inhibition constant Ki stood at 810 nM in test [6] and 6230 nM in test [7].
With `COc1ccccc1-c1nc(NCCCCN2CCN(c3ccc(Cl)cc3Cl)CC2)no1`, the inhibition in test [2] is 4.2% and 7.7%; in test [3] it was 5.6% and 5.4%.
With `N#Cc1ccc(-c2nc(NCCCCN3CCN(c4ccc(Cl)cc4Cl)CC3)no2)cc1`, the inhibition is 36.6% and 11.8% in test [2]; 8.8% and 22.8% in test [3].
Turning to `Clc1ccc(N2CCN(CCCCNc3noc(-c4ccc(Br)cc4)n3)CC2)c(Cl)c1`, the inhibition stood at 14.2% in test [2] and 12.7% in test [3].

As usually defined, the inhibition is the change of the read-out against control, counted positive when it falls. As usually defined, the Ki is the dissociation constant of the complex between target and ligand, obtained from inhibition or displacement.
